Drawing on PMC9169238 (RSC Advances, 2022), this text covers IC50 for 17 compounds.

By IC50 is commonly meant the midpoint of a concentration-inhibition curve.

SMILES strings stand for the structures.

What all share (assay type): cell-based
For assay [1], the system named is Hep G2 – Homo sapiens hepatocellular carcinoma. Nature of the assay: MTT cytotoxicity assay, HepG2. To be noted: HepG2, 24 h, read-out: IC50 values (μM) HEPG2. Summed up: (§1)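 Test compound at 1 to 100 μM for 24 h. MTT (0.5 mg mL−1) added for 3 h, formazan dissolved in DMSO, absorbance read. Run in triplicate; IC50 calculated.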
(In general: Tetrazolium dyes change colour on reduction, which living cells bring about.)

Assay [2] concerns A549 – Homo sapiens lung carcinoma. The assay can be described thus: MTT cytotoxicity assay, A549. To be noted: A549, 24 h, read-out: IC50 values (μM) A549. A digest of the protocol: as §1
In assay [3] the test system is DU145 – Homo sapiens prostrate carcinoma. Nature of the assay: MTT cytotoxicity assay, DU145. As to conditions: DU-145, 24 h, read-out: IC50 values (μM) DU145. A digest of the protocol:
as §1

Assay [4] concerns B16-F10 – Mus musculus mouse skin melanoma. Nature of the assay: MTT cytotoxicity assay, B16-F10. As to conditions: B16-F10, 24 h, read-out: IC50 values (μM) B16-F10. A digest of the protocol:
as §1

Assay [5] deals with CHO-K1 – Cricetulus griseus chinese hamster ovary cells. Nature of the assay: MTT cytotoxicity assay, non-cancerous CHO-K1. To be noted: CHO-K1, 24 h, read-out: IC50 values (μM) CHO.

Take `O=C(Nc1ccccc1)c1ccccc1-n1c(=O)[nH]c2ccccc2c1=O` [Compound 3a, 2-(2,4-dioxo-1,2-dihydroquinazolin-3(4H)-yl)-N-phenylbenzamide]: the IC50 in assay [1] was 8.73 ± 0.02 µM; in assay [2] it was 29.4 ± 0.45 µM; in assay [3], 14.83 ± 0.13 µM; in assay [4] it was 39.51 ± 0.13 µM.

`COc1ccc(NC(=O)c2ccccc2-n2c(=O)[nH]c3ccccc3c2=O)cc1` [Compound 3b, 2-(2,4-dioxo-1,2-dihydroquinazolin-3(4H)-yl)-N-(4-methoxyphenyl)benzamide]: the IC50 in assay [1] came to 23.3 ± 0.52 µM; in assay [2], 19.5 ± 0.25 µM; in assay [3], 11.56 ± 0.06 µM; in assay [4] it was 24.8 ± 0.7 µM.

Regarding `Cc1ccc(NC(=O)c2ccccc2-n2c(=O)[nH]c3ccccc3c2=O)cc1` [Compound 3c, 2-(2,4-dioxo-1,2-dihydroquinazolin-3(4H)-yl)-N-(p-tolyl)benzamide], the IC50 in assay [1] came out at 5.33 ± 0.12 µM; in assay [2] it was 15.2 ± 0.7 µM; in assay [3], 11.49 ± 0.04 µM; in assay [4], 17.9 ± 0.17 µM.

For the compound `O=C(Nc1ccc(Br)cc1)c1ccccc1-n1c(=O)[nH]c2ccccc2c1=O` [Compound 3e, N-(4-Bromophenyl)-2-(2,4-dioxo-1,2-dihydroquinazolin-3(4H)-yl)benzamide], the half-maximal inhibitory concentration (IC50) was 69.4 ± 5.17 µM in assay [5]; 9.48 ± 0.05 µM in assay [1]; 11.7 ± 0.14 µM in assay [2]; 12.05 ± 0.02 µM in assay [3]; 14.67 ± 0.05 µM in assay [4].

For `CCCCNC(=O)c1cc(Cl)ccc1-n1c(=O)[nH]c2ccccc2c1=O` [Compound 3g, N-Butyl-5-chloro-2-(2,4-dioxo-1,2-dihydroquinazolin-3(4H)-yl)benzamide], the IC50 in assay [1] was 15.3 ± 0.78 µM; in assay [2], 30.4 ± 5.52 µM; in assay [3], 18.65 ± 0.08 µM; in assay [4], 20.5 ± 0.91 µM.

`CCNC(=O)c1ccccc1-n1c(=O)[nH]c2ccccc2c1=O` [Compound 3h, 2-(2,4-Dioxo-1,2-dihydroquinazolin-3(4H)-yl)-N-ethylbenzamide]: the IC50 in assay [5] worked out at 94.2 ± 2.44 µM; in assay [1], 16.7 ± 1.72 µM; in assay [2], 34.8 ± 4.65 µM; in assay [3], 10.44 ± 0.02 µM; in assay [4], 27.1 ± 0.68 µM.

As for `COc1ccc(NC(=O)c2ccccc2-n2c(=O)[nH]c3ccc(F)cc3c2=O)cc1` [Compound 3j, 2-(6-Fluoro-2,4-dioxo-1,2-dihydroquinazolin-3(4H)-yl)-N-(4-methoxyphenyl)benzamide], the IC50 in assay [1] was 8.74 ± 0.34 µM; in assay [2], 30.4 ± 1.35 µM; in assay [3], 12.3 ± 0.17 µM; in assay [4], 34.3 ± 1.55 µM.

With `O=C(Nc1ccc(F)cc1)c1ccccc1-n1c(=O)[nH]c2ccc(F)cc2c1=O` [Compound 3k, 2-(6-Fluoro-2,4-dioxo-1,2-dihydroquinazolin-3(4H)-yl)-N-(4-fluorophenyl)benzamide], the 50% inhibitory concentration (IC50) in assay [1] was 28.7 ± 0.92 µM; in assay [2], 17.2 ± 0.41 µM; in assay [3] it was 11.59 ± 0.06 µM; in assay [4], 30 ± 0.42 µM.

For the compound `O=C(Nc1ccc(Br)cc1)c1ccccc1-n1c(=O)[nH]c2ccc(F)cc2c1=O` [Compound 3l, N-(4-Bromophenyl)-2-(6-fluoro-2,4-dioxo-1,2-dihydroquinazolin-3(4H)-yl)benzamide], the 50% inhibitory concentration (IC50) is 51.5 ± 2.74 µM in assay [5]; 7.77 ± 0.02 µM in assay [1]; 17.4 ± 0.18 µM in assay [2]; 12.63 ± 0.08 µM in assay [3]; 28.5 ± 0.31 µM in assay [4].

On to `CCNC(=O)c1ccccc1-n1c(=O)[nH]c2ccc(F)cc2c1=O` [Compound 3m, N-Ethyl-2-(6-fluoro-2,4-dioxo-1,2-dihydroquinazolin-3(4H)-yl)benzamide], for which the half-inhibitory concentration (IC50) came out at 88 ± 3.56 µM in assay [5]; 20.2 ± 0.31 µM in assay [1]; 26.3 ± 1.32 µM in assay [2]; 19.39 ± 0.14 µM in assay [3]; 41.4 ± 0.81 µM in assay [4].

Take `O=C(Nc1ccccc1)c1ccccc1-n1c(=O)[nH]c2ccc(Cl)cc2c1=O` [Compound 3n, 2-(6-Chloro-2,4-dioxo-1,2-dihydroquinazolin-3(4H)-yl)-N-phenylbenzamide]: the half-inhibitory concentration (IC50) in assay [5] was 73.9 ± 2.81 µM; in assay [1], 12.3 ± 0.26 µM; in assay [2] it was 14.7 ± 0.18 µM; in assay [3], 10.4 ± 0.13 µM; in assay [4], 14.83 ± 0.01 µM.

Regarding `O=C(Nc1ccc(F)cc1)c1ccccc1-n1c(=O)[nH]c2ccc(Cl)cc2c1=O` [Compound 3o, 2-(6-Chloro-2,4-dioxo-1,2-dihydroquinazolin-3(4H)-yl)-N-(4-fluorophenyl)benzamide], the IC50 in assay [5] stood at 74.5 ± 9.44 µM; in assay [1] it was 3.02 ± 0.06 µM; in assay [2], 26.3 ± 1.03 µM; in assay [3] it was 5.17 ± 0.07 µM; in assay [4], 16.03 ± 0.06 µM.

As for `CCNC(=O)c1ccccc1-n1c(=O)[nH]c2ccc(Cl)cc2c1=O` [Compound 3p, 2-(6-Chloro-2,4-dioxo-1,2-dihydroquinazolin-3(4H)-yl)-N-ethylbenzamide], the 50% inhibitory concentration (IC50) in assay [1] was found to be 33.9 ± 0.71 µM; in assay [2], 22.8 ± 0.71 µM; in assay [3], 13.02 ± 0.03 µM; in assay [4] it was 31.67 ± 0.14 µM.

As for `CCCCNC(=O)c1cc(Cl)ccc1-n1c(=O)[nH]c2ccc(Cl)cc2c1=O` [Compound 3q, N-Butyl-5-chloro-2-(6-chloro-2,4-dioxo-1,2-dihydroquinazolin-3(4H)-yl)benzamide], the IC50 amounted to 8.51 ± 0.2 µM in assay [1], 28.7 ± 1.38 µM in assay [2], 9.37 ± 0.03 µM in assay [3] and 36.46 ± 0.1 µM in assay [4].

With `O=C(Nc1ccccc1)c1ccccc1-n1c(=O)[nH]c2ccc([N+](=O)[O-])cc2c1=O` [Compound 3r, 2-(6-Nitro-2,4-dioxo-1,2-dihydroquinazolin-3(4H)-yl)-N-phenylbenzamide], the IC50 in assay [1] was determined as 16 ± 0.51 µM; in assay [2], 16.7 ± 0.3 µM; in assay [3], 15.59 ± 0.07 µM; in assay [4], 33.13 ± 0.12 µM.

Regarding `O=c1[nH]cc(F)c(=O)[nH]1` [Compound 5FU, 5-fluorouracil, reference compound], the IC50 came to 23 ± 0.27 µM in assay [1], 29.6 ± 1.64 µM in assay [2], 16.32 ± 0.02 µM in assay [3] and 7.55 ± 0.01 µM in assay [4].

Consider `COc1cccc2c1C(=O)c1c(O)c3c(c(O)c1C2=O)C[C@@](O)(C(=O)CO)C[C@@H]3O[C@H]1C[C@H](N)[C@H](O)[C@H](C)O1` [Doxorubicin, doxorubicin, reference compound], for which the IC50 stood at 0.72 ± 0.012 µM in assay [1], 0.55 ± 0.16 µM in assay [2], 0.363 ± 0.01 µM in assay [3] and 0.7 ± 0.56 µM in assay [4].
